In ChEMBL document CHEMBL1154621, “Structure-based design of DevR inhibitor active against nonreplicating Mycobacterium tuberculosis” (J Med Chem, 2009):
Calls of active or inactive are those of the source. The rule behind the calls is not given here.

What was measured:
[1] = target: T1, DNA-binding transcriptional activator DevR/DosR (Mycobacterium tuberculosis, UniProt P9WMF9); assay: Inhibition of DevR region-dependent Rv3134c promoter activity in Mycobacterium tuberculosis H37Rv after 48 hrs by GFP reporter gene assay
How it was run: (§1)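 H37Rv carrying DevR-regulated promoter-gfp plasmids, grown in Dubos/Tween/ADC medium to OD595 ~0.4 and diluted to OD ~0.05. Exposed to 2-fold serial compound dilutions from DMSO stocks for 48 h at 37 °C. Fluorescence corrected for vector and compound background. Percent inhibition = [1 - RFUcompound/RFUDMSO] × 100; mean ± SD of three experiments, each in triplicate wells.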

[2] = target: T1, DNA-binding transcriptional activator DevR/DosR; assay: Inhibition of Mycobacterium tuberculosis phosphorylated DevR binding to fdxA promoter DNA after 10 mins by EMSA
How it was run: (§2)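 N-terminal GST-tagged DevR was phosphorylated with acetyl phosphate; DevR~P (1 μM final) was preincubated 10 min at 30 °C with or without compound. ~2 ng 32P end-labelled fdxA promoter PCR probe was added and incubated 30 min on ice in binding buffer. Complexes resolved by gel electrophoresis.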

[3] = tested on: Mycobacterium tuberculosis; assay: Antimycobacterial activity against 30 day old non-replicating dormant cultures of Mycobacterium tuberculosis H37Rv assessed as reduction of bacterial viability measured after 11 days by resazurin reduction assay; format: functional, organism-based
How it was run: (§3)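 H37Rv grown in Dubos medium to OD595 ~0.4, diluted to OD595 0.003; 2 mL aliquots held static in sealed 4 mL tubes for 30 days until hypoxic. Compounds added to these dormant cultures for a further 11 days. Metronidazole and isoniazid were controls. Read by CFU plating of aliquots, then resazurin 0.02% plus Tween-80 20% injected, overnight incubation, resazurin reduction (HyRRA).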

[4] = tested on: Mycobacterium tuberculosis; assay: Antimycobacterial activity against 30 day old non-replicating dormant cultures of Mycobacterium tuberculosis H37Rv assessed as revival of bacterial viability exposed for 11 days measured after 30 days post exposure by resazurin reduction assay; format: functional, organism-based
How it was run: (§4)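 Hypoxic cultures were pelleted at 11000g at the end of exposure (30 days if compound was given on day 0, 41 days if given on day 30). Washed and resuspended in 4 mL 7H9 with 5% OADC and 0.1% Tween-80. Grown aerobically at 190 rpm, 37 °C. Aliquots taken every 5 days; recovery read by resazurin reduction and OD595, scored 1-40 with day 0 = 1.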

[5] = tested on: Mycobacterium tuberculosis; assay: Inhibition of constitutive sigA promoter activity in Mycobacterium tuberculosis H37Rv; format: functional, organism-based
How it was run: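 Strains carrying Rv3134c or sigA promoter-gfp were grown in 7H9/Tween/ADC to OD595 ~0.40. Washed twice with PBS, resuspended in PBS (starved) or medium, and diluted to OD595 ~0.02. 1 mL aliquots incubated; 200 μL samples taken weekly to measure GFP fluorescence.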

[6] = target: DNA-binding transcriptional activator DevR/DosR (Mycobacterium tuberculosis) (UniProt P9WMF9); assay: Inhibition of Mycobacterium tuberculosis phosphorylated DevR binding to fdxA promoter DNA at 250 uM after 10 mins by EMSA; how it was run: as §2
[7] = target: DNA-binding transcriptional activator DevR/DosR (Mycobacterium tuberculosis) (UniProt P9WMF9); assay: Inhibition of DevR region-dependent Rv3134c promoter activity in Mycobacterium tuberculosis H37Rv at 250 uM after 48 hrs by GFP reporter gene assay; how it was run: as §1
[8] = tested on: Mycobacterium tuberculosis; assay: Antimycobacterial activity against hypoxic dormant cultures of Mycobacterium tuberculosis H37Rv assessed as reduction of bacterial viability at 131 ug/mL administered on day 0 into hypoxic tubes measured after 30 days by resazurin reduction assay; format: functional
How it was run: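 H37Rv in Dubos medium at OD595 0.003; 2 mL aliquots in sealed 4 mL tubes held static, compound injected on day 0. Incubated until methylene blue decolorized (anaerobiosis, ~30 days). CFU plating of aliquots, then resazurin 0.02% and Tween-80 20% injected, overnight incubation, viability by resazurin reduction (HyRRA). DMSO control matched.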

[9] = target: T1, DNA-binding transcriptional activator DevR/DosR; assay: Inhibition of DevR region-dependent hspX promoter activity in Mycobacterium tuberculosis H37Rv after 48 hrs by GFP reporter gene assay; how it was run: as §1
[10] = tested on: Mycobacterium tuberculosis; assay: Antimycobacterial activity against aerobic Mycobacterium tuberculosis H37Rv by resazurin reduction based REMA assay; format: functional, organism-based
How it was run: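 Aerobic H37Rv exposed to compounds in triplicate cultures for 7 days. Then 0.02% resazurin and 20% Tween-80 added; after 48 h, blue-to-pink colour change read, with fluorescence at excitation 530 nm, emission 590 nm.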

[11] = target: DNA-binding transcriptional activator DevR/DosR (Mycobacterium tuberculosis) (UniProt P9WMF9); assay: Inhibition of Mycobacterium tuberculosis phosphorylated DevR binding to fdxA promoter DNA added before DevR phosphorylation by EMSA
[12] = target: DNA-binding transcriptional activator DevR/DosR (Mycobacterium tuberculosis) (UniProt P9WMF9); assay: Inhibition of Mycobacterium tuberculosis phosphorylated DevR binding to fdxA promoter DNA added after DevR phosphorylation by EMSA
[13] = tested on: Mycobacterium tuberculosis; assay: Antimycobacterial activity against 30 day old non-replicating dormant cultures of Mycobacterium tuberculosis H37Rv assessed as revival of bacterial viability at 131 ug/mL exposed for 11 days measured after 30 days post exposure by resazurin reduction assay; format: functional, organism-based; how it was run: as §4
[14] = target: DNA-binding protein HupB (Mycobacterium tuberculosis (strain ATCC 25177 / H37Ra)) (UniProt A5U6Z7); assay: Inhibition of Mycobacterium tuberculosis HupB binding to fdxA promoter DNA at 500 uM by EMSA
How it was run: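 Purified HupB protein incubated with compound, then ~2 ng 32P-labelled fdxA promoter probe added for 30 min on ice in binding buffer. Complexes resolved by gel shift electrophoresis against positive and negative controls.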

[15] = tested on: Mycobacterium tuberculosis; assay: Antimycobacterial activity against nutrient starvation-induced dormant Mycobacterium tuberculosis H37Rv expressing Rv3134c/sigA promoter driven GFP reporter genes; format: functional, organism-based
[16] = tested on: Mycobacterium tuberculosis; assay: Antimycobacterial activity against hypoxic dormant cultures of Mycobacterium tuberculosis H37Rv assessed as revival of bacterial viability at 131 ug/mL administered on day 0 into hypoxic tubes measured after 30 days under hypoxic conditions by resazurin reduction assay; format: functional, organism-based; how it was run: as §4
[17] = tested on: Mycobacterium tuberculosis; assay: Antimycobacterial activity against 30 day old non-replicating dormant cultures of Mycobacterium tuberculosis H37Rv assessed as reduction of bacterial viability at 131 ug/mL measured after 11 days by resazurin reduction assay; format: functional, organism-based; how it was run: as §3
[18] = target: T1, DNA-binding transcriptional activator DevR/DosR; assay: Inhibition of DevR region-dependent narK2 promoter activity in Mycobacterium tuberculosis H37Rv after 48 hrs by GFP reporter gene assay; how it was run: as §1
[19] = target: DNA-binding transcriptional activator DevR/DosR (Mycobacterium tuberculosis) (UniProt P9WMF9); assay: Inhibition of Mycobacterium tuberculosis phosphorylated DevR binding to fdxA promoter DNA at 500 uM after 10 mins by EMSA; how it was run: as §2

T1 sequence (P9WMF9 whole entry): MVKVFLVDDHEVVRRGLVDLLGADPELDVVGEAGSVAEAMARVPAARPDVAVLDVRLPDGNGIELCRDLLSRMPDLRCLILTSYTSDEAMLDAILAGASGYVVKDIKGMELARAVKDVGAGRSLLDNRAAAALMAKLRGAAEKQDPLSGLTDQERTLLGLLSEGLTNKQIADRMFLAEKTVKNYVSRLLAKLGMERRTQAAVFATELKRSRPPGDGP
Sequence of DNA-binding transcriptional activator DevR/DosR (Mycobacterium tuberculosis) (P9WMF9 whole entry): as above
Sequence of DNA-binding protein HupB (Mycobacterium tuberculosis (strain ATCC 25177 / H37Ra)) (A5U6Z7 whole entry): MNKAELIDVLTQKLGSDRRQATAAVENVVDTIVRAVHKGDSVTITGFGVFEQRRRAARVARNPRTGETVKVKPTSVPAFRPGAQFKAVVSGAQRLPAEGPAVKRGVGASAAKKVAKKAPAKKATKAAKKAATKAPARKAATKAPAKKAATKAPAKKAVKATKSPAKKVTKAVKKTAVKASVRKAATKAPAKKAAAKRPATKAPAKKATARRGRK

Row | SMILES | IC50 [1] | IC50 [2] | IC50 ([1]; read-out: IC50 (converted)) [µM] | Activity [5] | IC50 ([2]; read-out: IC50 (converted)) [µM] | inhibition [7] [%] | further results
1 | Cc1cc(=O)[nH]c2sc(C(=O)c3ccc(Br)cc3)c(N)c12 | Not Active | Not Active |  |  |  |  | 
2 | COc1cc(C(=O)NCC(=O)NN)cc(OC)c1OC | Not Active | Not Active |  |  |  |  | 
3 | O=C(NCc1ccccc1)c1ccccc1NS(=O)(=O)c1ccc2c(c1)OCCO2 | Not Active | Not Active |  |  |  |  | 
4 | O=c1[nH]cc(/N=C/c2cc([N+](=O)[O-])ccc2O)c(=O)[nH]1 | Not Active | Not Active |  |  |  |  | 
5 | NNC(=O)c1ccncc1 |  |  |  |  |  |  | Activity [3]: inactive; Activity [4]: inactive
6 | COc1cc(Br)cc(/C=C2/SC(Nc3cccc(C(=O)O)c3)=NC2=O)c1O | Not Active | Not Active |  |  |  |  | 
7 | COC(=O)c1ccc(Cl)c(NC(=O)c2ccc(CN3CCOCC3)cc2)c1 | Not Active | Not Active |  |  |  |  | 
8 | Nc1nc2c(nc(Br)n2[C@H]2O[C@H](CO)[C@@H](O)[C@@H]2O)c(=O)[nH]1 | Not Active | Not Active |  |  |  |  | 
9 | COc1cc(NC(=O)c2cc3ccccc3o2)ccc1NC(=O)c1ccccc1Cl |  |  | 300 | Active | 200 | 30 | Activity [6]: Active
10 | COc1cc(NC(=O)c2ccc(-c3cc4ccccc4oc3=O)cc2)ccc1NC(=O)c1ccccc1Cl |  |  | 125 | inactive | < 49.9 | 50 | Activity [8]: >99%; IC50 [9]: < 125 µM; Activity [10]: inactive; Activity [11]: Active; Activity [12]: Active; Activity [6]: Active; Activity [13]: inactive; Activity [14]: inactive; Activity [15]: inactive; Activity [16]: Active; Activity [17]: inactive; IC50 [18]: < 125 µM
11 | COc1cc(NC(=O)CCc2ccc(OCc3ccc(Cl)cc3)c(OC)c2)c(OC)cc1Cl |  |  | 249 | Active | 295 | 50 | Activity [6]: Active
12 | C=CCc1cc(/C=C2\NC(=O)N(c3ccccc3F)C2=O)cc(OCC)c1O |  |  | 311 | Active | 259 | 30 | inhibition [19]: 100%
13 | Cc1ncc([N+](=O)[O-])n1CCO |  |  |  |  |  |  | Activity [3]: Active; Activity [4]: Active
